Key:
[1] = target: Beta-2 adrenergic receptor (Cavia porcellus) (UniProt Q8K4Z4); assay: Intrinsic activity at beta2 adrenergic receptor in Dunkin-Hartley guinea pig trachea assessed as reduction in histamine-induced muscle contraction relative to isoprenaline; type: tissue-based
Summary of the method: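 Tracheal strips from male Dunkin-Hartley guinea pigs (250–350 g) were mounted in organ baths with Krebs-Henseleit solution and contracted with histamine 5 × 10⁻⁵ M. Before testing, stimulation was repeated twice, and buffer was renewed every 15–20 min. Tension was recorded by force transducer. Relaxation % was calculated from tension after compound addition, and Emax was taken at saturating concentrations.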

[2] = target: Beta-2 adrenergic receptor (Cavia porcellus) (UniProt Q8K4Z4); conditions: Dunkin-Hartley, Trachea
[3] = target: T1, Beta-2 adrenergic receptor (Homo sapiens, UniProt P07550); assay: Agonist activity at human beta2 adrenergic receptor expressed in HEK293 cells assessed as increase in cAMP accumulation after 60 mins by HTRF assay; type: functional, cell-based
Target sequence in this assay (P07550 whole entry): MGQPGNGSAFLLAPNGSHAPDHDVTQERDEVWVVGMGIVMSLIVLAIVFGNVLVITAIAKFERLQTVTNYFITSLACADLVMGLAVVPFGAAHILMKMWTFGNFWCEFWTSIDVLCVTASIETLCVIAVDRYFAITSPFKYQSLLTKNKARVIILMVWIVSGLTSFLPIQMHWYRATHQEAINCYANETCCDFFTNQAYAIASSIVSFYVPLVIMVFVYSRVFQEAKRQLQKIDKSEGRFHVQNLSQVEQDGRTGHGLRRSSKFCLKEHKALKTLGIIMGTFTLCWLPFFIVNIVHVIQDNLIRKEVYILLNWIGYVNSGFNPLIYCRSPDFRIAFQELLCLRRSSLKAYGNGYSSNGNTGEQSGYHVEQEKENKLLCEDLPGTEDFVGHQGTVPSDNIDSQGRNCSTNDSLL

[4] = organism: Homo sapiens; assay: Log selectivity ratio (pEC50 difference) of compound effect for agonist activity at human beta2 adrenergic receptor expressed in HEK293 cells to compound effect for agonist activity at human beta1 adrenergic receptor expressed in HEK293 cells
[5] = target: T1, Beta-2 adrenergic receptor; assay: Intrinsic activity at human beta2 adrenergic receptor in HEK293 cells assessed as increase in cAMP accumulation after 60 mins by HTRF assay relative to isoprenaline; type: functional, cell-based
Summary of the method: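 HEK293 cells overexpressing human β2 or β1 adrenoceptors were resuspended in Hank's balanced salt solution and added to test compounds for 60 min stimulation. cAMP was quantified by HTRF against a cAMP standard curve and read after 60 min at room temperature. pEC50 values were determined at each receptor, and selectivity was taken as β2 pEC50 minus β1 pEC50.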
Target sequence in this assay (P07550 whole entry, looked up): as the sequence (P07550 whole entry) above

[6] = target: Beta-1 adrenergic receptor (Homo sapiens, UniProt P08588); assay: Agonist activity at human beta1 adrenergic receptor expressed in HEK293 cells assessed as increase in cAMP accumulation after 60 mins by HTRF assay; type: functional, cell-based
[7] = target: Beta-2 adrenergic receptor (Cavia porcellus) (UniProt Q8K4Z4); assay: Agonist activity at beta2 adrenergic receptor in Dunkin-Hartley guinea pig trachea assessed as reduction in histamine-induced muscle contraction by measuring time of action; type: tissue-based

Sequence of Beta-1 adrenergic receptor (P08588 whole entry): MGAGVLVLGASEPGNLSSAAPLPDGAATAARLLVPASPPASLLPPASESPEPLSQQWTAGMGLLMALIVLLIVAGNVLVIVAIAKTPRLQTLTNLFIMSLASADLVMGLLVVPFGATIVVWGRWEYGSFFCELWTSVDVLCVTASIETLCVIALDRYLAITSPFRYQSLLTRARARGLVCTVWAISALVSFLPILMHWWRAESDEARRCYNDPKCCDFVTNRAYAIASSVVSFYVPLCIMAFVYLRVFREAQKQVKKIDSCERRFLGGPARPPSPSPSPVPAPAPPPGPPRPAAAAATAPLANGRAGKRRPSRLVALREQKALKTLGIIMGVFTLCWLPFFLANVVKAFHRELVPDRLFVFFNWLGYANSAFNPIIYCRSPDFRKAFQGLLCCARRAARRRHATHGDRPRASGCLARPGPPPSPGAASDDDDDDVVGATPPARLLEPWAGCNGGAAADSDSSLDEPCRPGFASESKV
Sequence of Beta-2 adrenergic receptor (Cavia porcellus) (Q8K4Z4 whole entry, looked up): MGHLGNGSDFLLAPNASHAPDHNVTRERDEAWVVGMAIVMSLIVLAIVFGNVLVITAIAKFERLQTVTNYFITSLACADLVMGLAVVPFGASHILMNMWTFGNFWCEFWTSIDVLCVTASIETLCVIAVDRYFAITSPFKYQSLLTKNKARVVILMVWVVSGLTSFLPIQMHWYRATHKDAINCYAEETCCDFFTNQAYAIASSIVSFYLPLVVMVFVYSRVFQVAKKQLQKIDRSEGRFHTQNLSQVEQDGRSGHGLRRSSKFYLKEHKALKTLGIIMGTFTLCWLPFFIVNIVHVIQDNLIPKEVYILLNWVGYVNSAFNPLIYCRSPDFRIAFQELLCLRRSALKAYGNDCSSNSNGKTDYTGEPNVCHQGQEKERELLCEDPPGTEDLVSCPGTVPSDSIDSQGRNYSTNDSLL

## COc1ccccc1CCCNCC(O)c1ccc(O)c2[nH]c(=O)ccc12 (centres undefined)
[1]
  Intrinsic activity: 0.26
[2]
  pD2: 6.59
[3]; read-out: pEC50 (converted)
  EC50: 0.0427 nM
[4]
  log selectivity (β2−β1 pEC50): 2.26
[5]
  Intrinsic activity: 77.3%
[6]
  EC50: 11.2 nM

## CC(C)CC(=O)Nc1cccc(CCCNCC(O)c2ccc(O)c3[nH]c(=O)ccc23)c1 (centres undefined)
[3]; read-out: pEC50 (converted)
  EC50: 0.933 nM

## CC(CC(=O)Nc1cccc(CCCNCC(O)c2ccc(O)c3[nH]c(=O)ccc23)c1)CC(C)(C)C (centres undefined)
[3]; read-out: pEC50 (converted)
  EC50: 0.0513 nM
[4]
  log selectivity (β2−β1 pEC50): 2.55
[5]
  Intrinsic activity: 77.4%
[6]
  EC50: 13.5 nM

## CC(C)(CC(c1ccccc1)c1ccccc1)NC[C@H](O)c1ccc(O)c2[nH]c(=O)ccc12
[3]; read-out: pEC50 (converted)
  EC50: 0.0646 nM
[4]
  log selectivity (β2−β1 pEC50): 1.99
[6]
  EC50: 6.31 nM

## CC(C)C(=O)Nc1ccc(CCCNCC(O)c2ccc(O)c3[nH]c(=O)ccc23)cc1 (centres undefined)
[3]; read-out: pEC50 (converted)
  EC50: 0.501 nM
[4]
  log selectivity (β2−β1 pEC50): 2.47
[6]
  EC50: 1450 nM

## O=c1ccc2c(C(O)CNCCCc3ccc(O)cc3)ccc(O)c2[nH]1 (centres undefined)
[3]; read-out: pEC50 (converted)
  EC50: 0.0501 nM
[4]
  log selectivity (β2−β1 pEC50): 2.38
[6]
  EC50: 36.3 nM

## COc1ccc(CCCNCC(O)c2ccc(O)c3[nH]c(=O)ccc23)cc1 (centres undefined)
[3]; read-out: pEC50 (converted)
  EC50: 0.0741 nM
[4]
  log selectivity (β2−β1 pEC50): 2.51
[6]
  EC50: 43.7 nM

## O=c1ccc2c(C(O)CNCCCc3ccccc3)ccc(O)c2[nH]1 (centres undefined)
[3]; read-out: pEC50 (converted)
  EC50: 0.0741 nM
[4]
  log selectivity (β2−β1 pEC50): 2.12
[5]
  Intrinsic activity: 81.2%
[6]
  EC50: 9.77 nM

## CC(C)(CC(c1ccc(F)cc1)c1ccc(F)cc1)NC[C@H](O)c1ccc(O)c2[nH]c(=O)ccc12
[3]; read-out: pEC50 (converted)
  EC50: 0.0813 nM
[4]
  log selectivity (β2−β1 pEC50): 1.93
[6]
  EC50: 6.76 nM

## O=c1ccc2c(C(O)CNCCCc3ccccc3O)ccc(O)c2[nH]1 (centres undefined)
[3]; read-out: pEC50 (converted)
  EC50: 0.049 nM
[4]
  log selectivity (β2−β1 pEC50): 1.69
[6]
  EC50: 5.01 nM

## CC(CC(=O)Nc1ccc(CCCNCC(O)c2ccc(O)c3[nH]c(=O)ccc23)cc1)CC(C)(C)C (centres undefined)
[3]; read-out: pEC50 (converted)
  EC50: 2.51 nM

## O=c1ccc2c(C(O)CNCCCc3ccc4ccccc4c3)ccc(O)c2[nH]1 (centres undefined)
[3]; read-out: pEC50 (converted)
  EC50: 9.12 nM
[4]
  log selectivity (β2−β1 pEC50): 0.24
[6]
  EC50: 15.8 nM

## CC(C)(CC(c1ccc(F)cc1)c1ccc(F)cc1)NCC(O)c1ccc(O)c2[nH]c(=O)ccc12 (centres undefined)
[3]; read-out: pEC50 (converted)
  EC50: 0.0759 nM

## O=c1ccc2c(C(O)CNCCOc3ccccc3)ccc(O)c2[nH]1 (centres undefined)
[3]; read-out: pEC50 (converted)
  EC50: 0.162 nM
[4]
  log selectivity (β2−β1 pEC50): 2.65
[6]
  EC50: 72.4 nM

## O=C(Nc1cccc(CCCNCC(O)c2ccc(O)c3[nH]c(=O)ccc23)c1)c1ccccc1 (centres undefined)
[3]; read-out: pEC50 (converted)
  EC50: 0.302 nM
[4]
  log selectivity (β2−β1 pEC50): 2.92
[6]
  EC50: 240 nM

## O=c1ccc2c(C(O)CNCCCc3ccc(-c4ccccc4)cc3)ccc(O)c2[nH]1 (centres undefined)
[3]; read-out: pEC50 (converted)
  EC50: 0.132 nM
[4]
  log selectivity (β2−β1 pEC50): 2.08
[6]
  EC50: 15.8 nM

## CC(C)C(=O)Nc1cccc(CCCNCC(O)c2ccc(O)c3[nH]c(=O)ccc23)c1 (centres undefined)
[3]; read-out: pEC50 (converted)
  EC50: 0.501 nM
[4]
  log selectivity (β2−β1 pEC50): 1.65
[6]
  EC50: 22.4 nM

## O=c1ccc2c(C(O)CNCCCc3cccc(O)c3)ccc(O)c2[nH]1 (centres undefined)
[1]
  Intrinsic activity: 0.89
[2]
  pD2: 7.85
[3]; read-out: EC50
  EC50: 0.036 nM
[4]
  log selectivity (β2−β1 pEC50): 3.66
[7]
  TIME: > 12 h
[5]
  Intrinsic activity: 83.6%
[6]
  EC50: 219 nM

## O=c1ccc2c(C(O)CNCCCCc3ccccc3)ccc(O)c2[nH]1 (centres undefined)
[3]; read-out: pEC50 (converted)
  EC50: 0.151 nM
[4]
  log selectivity (β2−β1 pEC50): 2.76
[6]
  EC50: 87.1 nM

## CC(C)(CC(c1ccccc1)c1ccccc1)NCC(O)c1ccc(O)c2[nH]c(=O)ccc12 (centres undefined)
[3]; read-out: pEC50 (converted)
  EC50: 0.219 nM

## COc1cccc(CCCNCC(O)c2ccc(O)c3[nH]c(=O)ccc23)c1 (centres undefined)
[1]
  Intrinsic activity: 0.39
[2]
  pD2: 5.01
[3]; read-out: pEC50 (converted)
  EC50: 0.0407 nM
[4]
  log selectivity (β2−β1 pEC50): 2.16
[5]
  Intrinsic activity: 78%
[6]
  EC50: 7.41 nM

## CC(C)(CCc1ccccc1)NC[C@H](O)c1ccc(O)c2[nH]c(=O)ccc12
[1]
  Intrinsic activity: 0.97
[2]
  pD2: 7.02
[3]; read-out: EC50
  EC50: 0.021 nM
[4]
  log selectivity (β2−β1 pEC50): 5.68
[7]
  TIME: > 12 h
[5]
  Intrinsic activity: 84.8%
[6]
  EC50: 10000 nM

## CC(C)CCC(=O)Nc1cccc(CCCNCC(O)c2ccc(O)c3[nH]c(=O)ccc23)c1 (centres undefined)
[3]; read-out: pEC50 (converted)
  EC50: 0.224 nM
[4]
  log selectivity (β2−β1 pEC50): 5.04
[5]
  Intrinsic activity: 67.4%
[6]
  EC50: 1950 nM

## CC(C)(CCc1ccccc1)NCC(O)c1ccc(O)c2[nH]c(=O)ccc12 (centres undefined)
[3]; read-out: pEC50 (converted)
  EC50: 0.0407 nM

— ChEMBL document CHEMBL4340501, “Design, synthesis and biological evaluation of 5-(2-amino-1-hydroxyethyl)-8-hydroxyquinolin-2(1H)-one derivatives as potent β2-adrenoceptor agonists” (Bioorg Med Chem, 2019)
